High-throughput results deposited in PubChem by several laboratories.
CSC inhib = blocks cancer stem cells; cancer stem cell-like cells viability, luminescence; 300,000 compounds, 1.1% hits; AID 2717; inhibition, % at 7.5 µM; in the data active means inhibition above about 75%; inconclusive means no clear call, values can overlap the other calls; tested in HMLE shEcad cells
SKKanGAS inh = blocks kanamycin growth of S. pyogenes SKKanGAS strain. inhibition, % at 7.5 µM. BacTiter-Glo, 6 h. 300,000 compounds, 1.3% hits;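 active means mean replicate score, as percent of positive control median, at least 50; inconclusive means mean below 50 but one replicate at or above 50; inactive means mean and every replicate below 50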;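 further: strain carries kanamycin resistance gene driven by streptokinase promoter and grows in 40 µg/ml kanamycin; loss of luminescence reflects streptokinase promoter inhibition or plain growth inhibition; 0% = median of DMSO wells and 100% = positive control at its reference dose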
Mdm2 MdmX PPI = disrupts the human Mdm2-MdmX interaction; SaOS-2 split-luciferase Mdm2/MdmX complementation, luminescence; O15151+Q00987; inhibition, % at 8 µM; 330,000 compounds, 3% hits;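 active means inhibition of at least 50% at 8 µM in the primary screen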
T cruzi repl = blocks replication of Trypanosoma cruzi; T. cruzi beta-gal in NIH3T3, luminescence, 90 h; inhibition, % (no concentration beside the values); 300,000 compounds, 1.4% hits; AID 1885;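 active means mean inhibition across valid replicates above about 55%, limit read from the data; inconclusive means mean below that limit but half or more replicates reach it; inactive means mean below it, under half of replicates reach it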;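 further: signal also drops with host cell toxicity which is not excluded here; 0% = plate median of DMSO wells and 100% = zero luminescence signal; higher percent means less beta-gal luminescence so fewer parasites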
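System: mouse NIH/3T3 fibroblasts infected with β-gal-expressing T. cruzi Tulahuen C4 / Input: NIH/3T3 cells, 5,000 per well / Buffer or medium: Low-serum DMEM with 2% FBS / Probe or stimulus: 5000 reporter trypomastigotes per well / Schedule: ≥90 h infection period, 3 h prior cell attachment / Measured by: GalScreen luminescence, 60 min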
Calb FLC = C. albicans growth modulation with fluconazole. C. albicans CaCi-2 (fluconazole-resistant clinical isolate) + fluconazole, Alamar Blue growth, 48 h. growth inhibition, % (test concentration not listed). 300,000 compounds, 0.57% hits;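 active means growth inhibition above about 58% in most replicates, limit read from the data, passing the limit was not always enough; inconclusive means exactly half the replicates above a set limit; inactive means most replicates below a set limit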;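 further: all wells also contain fluconazole at 8 µg/ml as a sub-toxic cotreatment; 0% = median of DMSO wells and 100% = median of geldanamycin control wells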
Beta apoptosis = blocks beta cell apoptosis | INS-1E cytokine-induced death, ATP luminescence, 48 h; percent of positive-control rescue, neutral wells zero | protection from apoptosis, % (test concentration not listed) | 300,000 compounds, 0.8% hits;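 active means Every replicate reaches about 75%, or at least half do and their mean reaches it too, limit read from the data; inconclusive means At least half of replicates reach the limit but their mean does not; inactive means Under half of replicates reach the limit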;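 further: 0% = cytokine-treated negative control wells and 100% = positive control rescue; higher means more ATP so stronger rescue from cytokine killing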
Mdm2-MdmX conf = confirmation of human Mdm2/MdmX interaction inhibitors. shares compounds with Mdm2 MdmX PPI. Mdm2-MdmX binding, luminescent assay. inhibition, % at 8 µM. 10,000 compounds, 55% hits. AID 489028; in the data active means inhibition above about 40%
FLuc counter = counter-screen for Mdm2/MdmX inhibitors: full-length luciferase; shares compounds with Mdm2 MdmX PPI; SaOS-2 full-length luciferase counterscreen, luminescence; inhibition, % at 8 µM; 6,200 compounds, 77% hits;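 active means mean inhibition at 8 µM reaching about 37%, which flags the compound as non-specific, limit read from the data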;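 further: p53-null SaOS-2 cells with luciferase driven by a doxycycline-inducible promoter; compound on cells about two nights before reading with doxycycline added after day one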
Active calls of the source: *; ? = inconclusive; · = not tested or not shown. Sampled rows, rich in hits. Any-hit rate of the full collection: about 5.7%.

SMILES	CSC inhib	SKKanGAS inh	Mdm2 MdmX PPI	T cruzi repl	Calb FLC	Beta apoptosis	Mdm2-MdmX conf	FLuc counter
Cn1nnnc1SCc1nc2scc(-c3ccccc3)c2c(=O)[nH]1	-8	-3	23	-10	-15	1	·	·
COc1ccc(CNC(=O)C2CCN(C(=O)c3csc(Nc4ccc(C)cc4)n3)CC2)cc1	-17	6	4	12	1	·	·	·
CC1=NOC(=O)/C1=C\c1ccc(-c2ccc(Cl)cc2Cl)o1	·	70*	64*	-22	-9	·	6	·
CS(=O)(=O)c1nc(-c2cccs2)cc(C(F)(F)F)n1	100*	-16	100*	77*	97*	91*	99*	1
O=C(Cc1csc(Nc2nc(=S)[nH]c3ccccc23)n1)NCCCN1CCN(c2ccccc2F)CC1	31	9	98*	-5	5	19	32	·
O=C(CN1CCN(S(=O)(=O)c2ccccc2)CC1)N1CCc2ccccc21	-12	·	-1	·	·	-1	·	·
O=C(Nc1nc2ccccc2s1)c1cc(-c2ccccc2)nn1-c1ccccc1	44	11	86*	21	0	111*	47*	110*
CCOC(=O)Nc1nc(-c2ccccc2)c(C(=O)c2ccc(Cl)cc2)s1	81*	36	66*	22	55	19	60*	106*
COc1ccc(-c2cc(C(=O)Nc3c(C)nn(Cc4ccccc4)c3C)no2)cc1	9	0	63*	19	48	-1	20	·
Cc1ccc(O)c(/C=N/NC(=O)Cc2ccc(Cl)cc2)c1	22	97*	64*	-1	19	·	51*	34
CCCN(CCC)CCCNC(=O)c1cn(-c2ccc(OC)cc2)c(=O)c2ccccc12	-11	-1	10	-3	-7	-8	·	·
Cc1cccc(C)c1NC(=O)c1ccc(-c2ccc(Cl)cc2Cl)o1	53	32	56*	29	-3	0	46*	45*
CC1CCN(c2ccc(-c3cccc(NC(=O)C(F)(F)F)c3)nn2)CC1	25	3	73*	-1	3	26	69*	36*
CCN(CC(=O)Nc1ccccc1C(F)(F)F)C(=O)/C=C/c1ccc(Cl)c([N+](=O)[O-])c1	-5	23	14	5	14	0	·	·
CC(C)n1cc(/C=N/Nc2ccc(C(=O)O)cc2)c2ccccc21	-17	10	27	4	-2	-7	·	·
CC1(C)CC(N=Cc2c(O)n(Cc3ccc4c(c3)OCO4)c(=O)c3ccccc23)CC(C)(C)N1	-10	2	93*	8	88*	2	40	69*
CC1(C)C[C@H](O)[C@]2(CO)[C@H](O)C[C@]3(C)C(=CCC4[C@@]5(C)CC[C@H](O)C(C)(C)C5CC[C@]43C)[C@@H]2C1 (some centres not stated)	?	·	100*	·	·	56	28	·
CCCCNc1nc(Cl)nc(Nc2ccc(C)cc2)n1	13	-7	24	13	7	12	·	·
Cc1ccc2nc(NC(=O)c3ccc(-c4nc5ccccc5s4)s3)sc2c1	14	·	98*	·	·	15	46*	84*
Cn1cccc1/C=C1\SC(=Nc2ccc(O)cc2)NC1=O	61	12	68*	23	-2	18	62*	160*
O=[N+]([O-])c1ccccc1/C=N/NC1=NCCN1	8	-1	-27	13	-3	-2	·	·
COc1ccc2[nH]c3c(=S)nc[nH]c3c2c1	-4	0	1	-19	9	-1	·	·
COc1ccc(C)c2sc(N(CCCN(C)C)C(=O)c3ccc(S(=O)(=O)N4CCc5ccccc5C4)cc3)nc12	-7	14	·	50	3	·	·	·
O=C(CCCN1C(=O)S/C(=C\C=C\c2ccccc2)C1=O)Nc1ccc(O)cc1	-2	33	53*	2	6	-1	-1	·
COc1ccc(CC(=O)Nc2c(C(=O)N3CCN(c4ccccc4OC)CC3)oc3ccccc23)cc1OC	-5	-13	19	-7	-2	-2	·	·
SMILES	CSC inhib	SKKanGAS inh	Mdm2 MdmX PPI	T cruzi repl	Calb FLC	Beta apoptosis	Mdm2-MdmX conf	FLuc counter
CSc1nnc(-c2sc3cc(C(F)(F)F)cnc3c2-c2ccccc2)n1C	52	1	67*	-2	-6	11	48*	50*
Cc1oc(-c2ccc(Cl)cc2)nc1CN1CCC(C(=O)NCCCN2CCCC(C)C2)CC1 (configuration not stated)	-20	-1	100*	49	31	3	96*	21
Cc1ccc2nc(C(F)(F)F)c(C#N)c(N)c2c1	23	1	85*	19	-46	-34	67*	26
Cc1ccc([C@@H]2CC=C(C(=O)O)[C@H](c3ccc(Cl)cc3)N2S(=O)(=O)c2ccccc2C)cc1	·	·	10	·	·	-6	·	·
O=C(CN1C(=O)CCSc2ccc(S(=O)(=O)N3CCCC3)cc21)NCc1ccccc1Cl	-4	-10	18	-21	10	-5	·	·
COCCCN1C(=O)c2ccc(C(=O)OCC(=O)N(CCC#N)c3cc(C)cc(C)c3)cc2C1=O	-5	24	-17	-6	-4	-2	·	·
CN1CCN(Cc2nc3ccccc3c(=O)n2Cc2nc(-c3ccc([N+](=O)[O-])cc3)cs2)CC1	21	2	95*	2	12	5	31	·
CC(=O)OCCCNc1cc(Sc2ccc(C)cc2)c2nonc2c1[N+](=O)[O-]	12	-6	54*	8	6	-21	59*	68*
O=C(Nc1ccc(Cl)cn1)c1ccc(-c2cc(Cl)ccc2Cl)o1	19	-10	74*	1	11	-4	4	·
CCOC(=O)c1c(C)[nH]c(C)c1C(=O)COC(=O)COc1ccc(Cl)c(C)c1	·	·	17	·	·	·	·	·
Cc1ccc(OCC(O)Cn2c3ccccc3c3ccccc32)cc1 (configuration not stated)	?	-1	42	16	1	38	·	·
COc1ccc(OC)c(NC(=O)CC2Oc3ccccc3NC2=O)c1 (configuration not stated)	-11	-7	-12	-12	6	-3	·	·
Cc1ccc(NC(=O)c2sccc2SCc2cccc(C(F)(F)F)c2)cc1	35	6	-7	41	3	2	·	·
Cc1cccc(N2CCN(C(=O)c3c(-c4ccccc4Cl)noc3C)CC2)c1C	60	-1	59*	31	-4	28	76*	71*
